Measured values reported in ChEMBL document CHEMBL4014308, “Amphiphilic Tobramycin-Lysine Conjugates Sensitize Multidrug Resistant Gram-Negative Bacteria to Rifampicin and Minocycline” (J Med Chem, 2017).
Converted amounts (≈) assume the structure as drawn. The source made the active and inactive calls. No cut-off for these calls is given here.

Key:
Format in all cases: functional
[1] = system: Pseudomonas aeruginosa; assay: Antibacterial activity against Pseudomonas aeruginosa PAO1 after 18 hrs by microtiter dilution assay
Summary of the method: (§1)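 Broth microdilution following CLSI guidelines. An overnight culture was adjusted to 0.5 McFarland in saline, then diluted 1:50 in Mueller-Hinton broth. This inoculum was added in equal volume to 2-fold serial dilutions of agent in MHB and incubated 18 h at 37 °C. MIC was the lowest concentration with no visible growth.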

[2] = system: Pseudomonas aeruginosa; assay: Antibacterial activity against multidrug/extremely drug-resistant/colistin-resistant Pseudomonas aeruginosa isolate 91433 after 18 hrs by microtiter dilution assay; summary of the method: as §1
[3] = system: Pseudomonas aeruginosa; assay: Antibacterial activity against multidrug/extremely drug-resistant/colistin-susceptible Pseudomonas aeruginosa isolate P259-96918 after 18 hrs by microtiter dilution assay; summary of the method: as §1
[4] = system: Pseudomonas aeruginosa; assay: Antibacterial activity against Pseudomonas aeruginosa PAO1 assessed as ratio of MIC after 25 serial passages to MIC before 25 serial passages by microtiter dilution assay
Summary of the method: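 Sequential passaging of wild-type PAO1 with single drugs or drug combinations. MIC was tested in MHB for 18 h. Cells from the well at half the MIC were adjusted to 0.5 McFarland in saline, diluted 1:50 in fresh MHB and used for the next MIC test. This was repeated for 25 passages, and the fold change in MIC was plotted against passage number.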

[5] = system: Pseudomonas aeruginosa; assay: Antibacterial activity against multidrug/extremely drug-resistant/colistin-susceptible Pseudomonas aeruginosa isolate P262-101856 infected in Galleria mellonella assessed as mortality at 75 mg/kg after 24 hrs relative to control; conditions: isolate P262-101856, 24 h
Summary of the method: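 Galleria mellonella larvae (about 250 mg, used within 7 days; 15 per group) were injected with 10 µL of XDR P. aeruginosa P262 at 1.0×10^3 CFU/mL. At 2 h they received a single 10 µL injection: monotherapy at 75 mg/kg, or combinations at 12.5+12.5 to 75+75 mg/kg. PBS vehicle served as control. Survival was scored over 24 h at 37 °C.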

[6] = system: Pseudomonas aeruginosa; assay: Antibacterial activity against multidrug/extremely drug-resistant/colistin-susceptible Pseudomonas aeruginosa isolate 101885 after 18 hrs by microtiter dilution assay; summary of the method: as §1
[7] = system: Klebsiella pneumoniae; assay: Antibacterial activity against multidrug-resistant Klebsiella pneumoniae 116381 after 18 hrs by microtiter dilution assay; conditions: Klebsiella pneumoniae, 116381, 18 h; summary of the method: as §1
[8] = system: Pseudomonas aeruginosa; assay: Bactericidal activity against Pseudomonas aeruginosa PAO1 at 0.125 times antibacterial MIC after 6 hrs
[9] = system: Pseudomonas aeruginosa; assay: Bactericidal activity against Pseudomonas aeruginosa PAO1 at 4 times antibacterial MIC after 6 hrs
Summary of the method: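 Time-kill with P. aeruginosa PAO1. A 0.5 McFarland suspension was diluted 1:50 in LB broth and exposed to agent in PBS (pH 7.2) at 1/2×, 1×, 2× or 4× MIC at 37 °C for 6 h. Samples at 0, 10, 30, 60, 90, 120, 240 and 360 min were serially diluted in PBS, plated on LB agar, and colonies counted after 20 h at 37 °C.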

[10] = system: Acinetobacter baumannii; assay: Antibacterial activity against multidrug-resistant Acinetobacter baumannii AB027 after 18 hrs by microtiter dilution assay; conditions: AB027, 18 h; summary of the method: as §1
[11] = system: Pseudomonas aeruginosa; assay: Antibacterial activity against multidrug/extremely drug-resistant/colistin-susceptible Pseudomonas aeruginosa isolate P262-101856 after 18 hrs by microtiter dilution assay; summary of the method: as §1
[12] = system: Acinetobacter baumannii; assay: Antibacterial activity against multidrug-resistant Acinetobacter baumannii AB030 after 18 hrs by microtiter dilution assay; conditions: AB030, 18 h; summary of the method: as §1
[13] = system: Pseudomonas aeruginosa; assay: Antibacterial activity against multidrug/extremely drug-resistant/colistin-susceptible Pseudomonas aeruginosa isolate 100036 after 18 hrs by microtiter dilution assay; summary of the method: as §1
[14] = system: Acinetobacter baumannii; assay: Antibacterial activity against multidrug-resistant Acinetobacter baumannii AB031 after 18 hrs by microtiter dilution assay; conditions: AB031, 18 h; summary of the method: as §1
[15] = system: Acinetobacter baumannii; assay: Antibacterial activity against multidrug-resistant Acinetobacter baumannii 110193 after 18 hrs by microtiter dilution assay; conditions: Acinetobacter baumannii, 110193, 18 h; summary of the method: as §1
[16] = system: Pseudomonas aeruginosa; assay: Antibacterial activity against multidrug/extremely drug-resistant/colistin-resistant Pseudomonas aeruginosa isolate 101243 after 18 hrs by microtiter dilution assay; summary of the method: as §1
[17] = system: Enterobacter cloacae; assay: Antibacterial activity against multidrug-resistant Enterobacter cloacae 117029 after 18 hrs by microtiter dilution assay; conditions: Enterobacter cloacae, 117029, 18 h; summary of the method: as §1
[18] = system: Pseudomonas aeruginosa; assay: Antibacterial activity against multidrug/extremely drug-resistant/colistin-susceptible Pseudomonas aeruginosa isolate P264-104354 after 18 hrs by microtiter dilution assay; summary of the method: as §1
[19] = system: Pseudomonas aeruginosa; assay: Potentiation of rifampicin-induced antibacterial activity against Pseudomonas aeruginosa PAO1 at 4 ug/ml after 18 hrs by checkerboard assay
Summary of the method: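 Checkerboard in MHB with a 10 × 7 matrix: antibiotic serially diluted along one axis, adjuvant along the other. Inoculum was a 1:50 dilution of a 0.5 McFarland suspension, incubated 18 h at 37 °C and read on a plate reader. Each FIC is the concentration in a no-growth well divided by the MIC alone; FIC index is their sum, with ≤0.5 taken as synergy.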

[20] = system: Pseudomonas aeruginosa; assay: Potentiation of novobiocin-induced antibacterial activity against Pseudomonas aeruginosa PAO1 at 4 ug/ml after 18 hrs by checkerboard assay
[21] = system: Pseudomonas aeruginosa; assay: Disruption of proton motive force in Pseudomonas aeruginosa PAO1 cytoplasmic membrane assessed as repression of bacterial swimming motility at sub-MIC after 20 hrs
Summary of the method: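 Swim plates of 0.3% agar with tryptone 5 g/L and NaCl 2.5 g/L, agent mixed into the medium and plates dried 2 h. PAO1 at 1.0 McFarland in 0.85% saline was point-inoculated at the center, and plates incubated 20 h at 37 °C before swim diameter was imaged.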

[22] = system: Pseudomonas aeruginosa; assay: Induction of cytoplasmic membrane depolarization in Pseudomonas aeruginosa PAO1 up to 300 secs by diSC3-5 staining based fluorescence assay
Summary of the method: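 Mid-log PAO1 washed in 5 mM HEPES pH 7.4 with 20 mM glucose and resuspended to OD600 0.05. Cells were loaded with 0.2 mM EDTA and 0.4 µM diSC3-5 for 2 h at 37 °C in the dark, then equilibrated with 100 mM KCl for 30 min. Agent was added and fluorescence followed at 622/670 nm; agents tested at 32 µg/mL.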

[23] = system: Pseudomonas aeruginosa; assay: Induction of outer membrane permeabilization in Pseudomonas aeruginosa PAO1 at 32 ug/ml after 30 mins by CFDASE staining based fluorescence assay
Summary of the method: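 Log-phase PAO1 washed in PBS, brought to OD600 0.5 and loaded with 100 µM CFDASE for 30 min at 37 °C, then washed. Cells were exposed to agent for 30 min at 37 °C and supernatant fluorescence read at 488/520 nm. Untreated cells were subtracted; 1% Triton X-100 served as positive control.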

Q: Which MIC ([1]; PAO1, 18 h) does the source give for `CN(C)c1ccc(O)c2c1C[C@H]1C[C@H]3[C@H](N(C)C)C(O)=C(C(N)=O)C(=O)[C@@]3(O)C(O)=C1C2=O` [MINOCYCLINE] here?
A: 8 µg/mL (≈ 17.5 µM)

Q: What about the MIC ([2]; isolate 91433, 18 h) of the same molecule?
A: 64 µg/mL (≈ 140 µM)

Q: What about the MIC ([3]; isolate P259-96918, 18 h) of the same molecule?
A: 32 µg/mL (≈ 69.9 µM)

Q: What about the Ratio [4] of the same molecule?
A: 16

Q: What about the mortality at 75 mg/kg [5] of the same molecule?
A: 100%

Q: What about the MIC ([6]; isolate 101885, 18 h) of the same molecule?
A: 32 µg/mL (≈ 69.9 µM)

Q: What about the MIC [7] of the same molecule?
A: 128 µg/mL (≈ 280 µM)

Q: And the Activity [8]?
A: inactive

Q: What about the Activity [9] of the same molecule?
A: Active

Q: And the MIC [10]?
A: 1 µg/mL (≈ 2.19 µM)

Q: And the MIC ([11]; isolate P262-101856, 18 h)?
A: 256 µg/mL (≈ 560 µM)

Q: And the MIC [12]?
A: 4 µg/mL (≈ 8.74 µM)

Q: What about the MIC ([13]; isolate 100036, 18 h) of the same molecule?
A: 32 µg/mL (≈ 69.9 µM)

Q: And the MIC [14]?
A: 2 µg/mL (≈ 4.37 µM)

Q: And the MIC [15]?
A: 2 µg/mL (≈ 4.37 µM)

Q: And the MIC ([16]; isolate 101243, 18 h)?
A: 4 µg/mL (≈ 8.74 µM)

Q: What about the MIC [17] of the same molecule?
A: 128 µg/mL (≈ 280 µM)

Q: What about the MIC ([18]; isolate P264-104354, 18 h) of the same molecule?
A: 64 µg/mL (≈ 140 µM)

Q: What does the source list for COLISTIN?
A: Activity [19]: Active; Activity [20]: Active; MIC [1]: 1 µg/mL; MIC [2]: 4 µg/mL; MIC [3]: 0.5 µg/mL; Ratio [4]: 1024; Activity [21]: Active; MIC [6]: 0.5 µg/mL; MIC [11]: 2 µg/mL; MIC [13]: 2 µg/mL; Activity [22]: Dose-dependent effect; Activity [23]: Active; MIC [16]: > 1020 µg/mL; MIC [18]: 4 µg/mL
